From ChEMBL document CHEMBL4715682, “Potent trifluoromethoxy, trifluoromethylsulfonyl, trifluoromethylthio and pentafluorosulfanyl containing (1,3,4-oxadiazol-2-yl)benzamides against drug-resistant Gram-positive bacteria” (RSC Med Chem, 2020)
≈ marks a conversion by molar mass, not a printed value. Calls of active or inactive are those of the source. No cut-off for these calls is given here.

Key:
Staphylococcus aureus [1] = experiment: Antibacterial activity against methicillin-resistant Staphylococcus aureus NRS385 assessed as inhibition of visible bacterial growth incubated for 18 to 20 hrs by CLSI method; type: functional; conditions: time 18-20 hrs
In short: (§1)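 CLSI broth microdilution. Strains grown aerobically overnight on tryptic soy agar at 37 °C, adjusted to 0.5 McFarland and diluted in cation-adjusted Mueller–Hinton broth to about 5×10^5 CFU/mL. Compounds and control drugs serially diluted across the plate. Incubated aerobically at 37 °C for 18-20 h. MIC is the lowest concentration with no visible growth.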

Streptococcus pneumoniae [2] = experiment: Antibacterial activity against […] Streptococcus pneumoniae ATCC 700677 assessed as inhibition of visible bacterial growth incubated for 18 to 20 hrs by CLSI method; type: functional; conditions: time 18-20 hrs; in short: as §1
Staphylococcus aureus [3] = experiment: Antibacterial activity against methicillin-resistant Staphylococcus aureus NRS387 assessed as inhibition of visible bacterial growth incubated for 18 to 20 hrs by CLSI method; type: functional; conditions: time 18-20 hrs; in short: as §1
Staphylococcus aureus [4] = experiment: Synergistic antibacterial activity against methicillin-resistant Staphylococcus aureus ATCC 33592 assessed as fractional inhibitory concentration index in presence of daptomycin by checkerboard assay; type: functional
Staphylococcus aureus [5] = experiment: Antibacterial activity against methicillin-resistant Staphylococcus aureus NRS383 assessed as inhibition of visible bacterial growth incubated for 18 to 20 hrs by CLSI method; type: functional; conditions: time 18-20 hrs; in short: as §1
J774 = experiment: Cytotoxicity against mouse J774 cells assessed as reduction in cell viability at 32 ug/ml incubated for 24 hrs by MTS assay; type: cell-based; conditions: j774, 24 h, dose 32 µg/ml
Enterococcus faecalis [6] = experiment: Antibacterial activity against vancomycin- resistant Enterococcus faecalis ATCC 51299 assessed as inhibition of visible bacterial growth incubated for 18 to 20 hrs by CLSI method; type: functional; conditions: time 18-20 hrs; in short: as §1
Staphylococcus aureus [7] = experiment: Antibacterial activity against methicillin-resistant Staphylococcus aureus NRS484 assessed as inhibition of visible bacterial growth incubated for 18 to 20 hrs by CLSI method; type: functional; conditions: time 18-20 hrs; in short: as §1
Staphylococcus aureus [8] = experiment: Antibacterial activity against methicillin-sensitive Staphylococcus aureus NRS 107 assessed as inhibition of visible bacterial growth incubated for 18 to 20 hrs by CLSI method; type: functional; conditions: time 18-20 hrs; in short: as §1
Staphylococcus aureus [9] = experiment: Antibacterial activity against methicillin-resistant Staphylococcus aureus NRS 119 assessed as inhibition of visible bacterial growth incubated for 18 to 20 hrs by CLSI method; type: functional; conditions: time 18-20 hrs; in short: as §1
Staphylococcus aureus [10] = experiment: Synergistic antibacterial activity against methicillin-resistant Staphylococcus aureus ATCC 33592 assessed as fractional inhibitory concentration index in presence of Vancomycin; type: functional
Enterococcus faecalis [11] = experiment: Antibacterial activity against vancomycin- resistant Enterococcus faecalis ATCC 700221 assessed as inhibition of visible bacterial growth incubated for 18 to 20 hrs by CLSI method; type: functional; conditions: time 18-20 hrs; in short: as §1
Staphylococcus aureus [12] = experiment: Antibacterial activity against methicillin-resistant Staphylococcus aureus NRS123 assessed as inhibition of visible bacterial growth incubated for 18 to 20 hrs by CLSI method; type: functional; conditions: time 18-20 hrs; in short: as §1
Staphylococcus aureus [13] = experiment: Antibacterial activity against methicillin-sensitive Staphylococcus aureus ATCC 6538 assessed as inhibition of visible bacterial growth incubated for 18 to 20 hrs by CLSI method; type: functional; conditions: time 18-20 hrs; in short: as §1
Listeria monocytogenes = experiment: Antibacterial activity against Listeria monocytogenes ATCC 19111 assessed as inhibition of visible bacterial growth incubated for 18 to 20 hrs by CLSI method; type: functional; conditions: time 18-20 hrs
In short: (§2)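 Broth microdilution per CLSI. Strains grown aerobically overnight on TSA at 37 °C, suspended to 0.5 McFarland, diluted in CAMHB to about 5×10^5 CFU/mL. Agents serially diluted across plate; aerobic incubation 37 °C for 18-20 h. MIC = lowest concentration completely preventing visible growth.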

Escherichia coli = experiment: Antibacterial activity against Escherichia coli ATCC 25404 assessed as inhibition of visible bacterial growth at 16 ug/ml incubated for 18 to 20 hrs by CLSI method; type: functional, organism-based; conditions: B ATCC 25404, dose 16.0 µg/ml, time 18-20 hrs; in short: as §1
Streptococcus pneumoniae [14] = experiment: Antibacterial activity against cephalosporin-resistant Streptococcus pneumoniae ATCC 51916 assessed as inhibition of visible bacterial growth incubated for 18 to 20 hrs by CLSI method; type: functional; conditions: time 18-20 hrs; in short: as §1
Staphylococcus aureus [15] = experiment: Bactericidal activity against methicillin-resistant Staphylococcus aureus ATCC 33592 assessed as reduction in bacterial growth incubated for 18 hrs by CLSI method; type: functional
Pseudomonas aeruginosa = experiment: Antibacterial activity against Pseudomonas aeruginosa ATCC 27853 assessed as inhibition of visible bacterial growth at 16 ug/ml incubated for 18 to 20 hrs by CLSI method; type: functional, organism-based; conditions: dose 16.0 µg/ml, time 18-20 hrs; in short: as §1
Staphylococcus aureus [16] = experiment: Antibacterial activity against vancomycin-resistant Staphylococcus aureus 12 assessed as inhibition of visible bacterial growth incubated for 18 to 20 hrs by CLSI method; type: functional; conditions: time 18-20 hrs; in short: as §1
[17] = Hemolytic activity in human RBC at 128 ug/ml incubated for 60 mins relative to control; type: ADME, cell-based, Erythrocyte; conditions: red blood cells (erythrocytes), dose 128 µg/ml, read-out: Activity
In short: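 Single-donor human erythrocytes as a 5% v/v suspension in PBS. Compounds serially diluted in PBS, in triplicate, and incubated with RBCs at 37 °C for 60 min. PBS served as the negative control and Triton-X as the positive control. Samples spun at 4,000 rpm for 5 min and supernatant absorbance read at 540 nm. Percent hemolysis = 100×(sample−negative)/(positive−negative).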

Staphylococcus aureus [18] = experiment: Antibacterial activity against methicillin-resistant Staphylococcus aureus ATCC 33592 assessed as reduction in bacterial count at 3 x MIC incubated upto 24 hrs by time kill analysis; type: functional; conditions: time hrs <=24
In short: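 Time-kill assay. […] Samples taken at 0, 2, 4, 8, 12 and 24 h, serially diluted in PBS and plated on tryptic soy agar. Viable CFU/mL counted after 18-20 h at 37 °C.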

Staphylococcus aureus [19] = experiment: Antibacterial activity against methicillin-resistant Staphylococcus aureus NRS483 assessed as inhibition of visible bacterial growth incubated for 18 to 20 hrs by CLSI method; type: functional; conditions: time 18-20 hrs; in short: as §1
Acinetobacter baumannii = experiment: Antibacterial activity against Acinetobacter baumannii ATCC 19606 RW4 assessed as inhibition of visible bacterial growth at 16 ug/ml incubated for 18 to 20 hrs by CLSI method; type: functional, organism-based; conditions: ATCC 19606 = CIP 70.34 = JCM 6841 RW4, dose 16.0 µg/ml, time 18-20 hrs; in short: as §1
Staphylococcus aureus [20] = experiment: Synergistic antibacterial activity against methicillin-resistant Staphylococcus aureus ATCC 33592 assessed as fractional inhibitory concentration index in presence of linezolid by checkerboard assay; type: functional
Staphylococcus aureus [21] = experiment: Synergistic antibacterial activity against methicillin-resistant Staphylococcus aureus ATCC 33592 assessed as fractional inhibitory concentration index in presence of methicillin by checkerboard assay; type: functional
Staphylococcus aureus [22] = experiment: Antibacterial activity against methicillin-resistant Staphylococcus aureus NRS382 assessed as inhibition of visible bacterial growth incubated for 18 to 20 hrs by CLSI method; type: functional; conditions: time 18-20 hrs; in short: as §1
Staphylococcus aureus [23] = experiment: Antibacterial activity against methicillin-resistant Staphylococcus aureus NRS386 assessed as inhibition of visible bacterial growth incubated for 18 to 20 hrs by CLSI method; type: functional; conditions: time 18-20 hrs; in short: as §1
Staphylococcus aureus [24] = experiment: Antibacterial activity against Staphylococcus aureus ATCC 25923 assessed as inhibition of visible bacterial growth incubated for 18 to 20 hrs by CLSI method; type: functional; conditions: time 18-20 hrs; in short: as §1
Staphylococcus aureus [25] = experiment: Antibacterial activity against vancomycin-resistant Staphylococcus aureus 10 assessed as inhibition of visible bacterial growth incubated for 18 to 20 hrs by CLSI method; type: functional; conditions: time 18-20 hrs; in short: as §1
Staphylococcus aureus [26] = experiment: Antibacterial activity against methicillin-resistant Staphylococcus aureus NRS384 assessed as inhibition of visible bacterial growth incubated for 18 to 20 hrs by CLSI method; type: functional; conditions: time 18-20 hrs; in short: as §1
Caco-2 = experiment: Cytotoxicity against human Caco2 cells assessed as reduction in cell viability at 64 ug/ml incubated for 2 hrs by MTS assay; type: cell-based; conditions: caco-2, 2 h, dose 64 µg/ml
[27] = test system: Staphylococcus epidermidis; experiment: Antibacterial activity against Staphylococcus epidermidis NRS101 assessed as inhibition of visible bacterial growth incubated for 18 to 20 hrs by CLSI method; type: functional; conditions: time 18-20 hrs; in short: as §2
Staphylococcus aureus [28] = experiment: Antibacterial activity against methicillin-resistant Staphylococcus aureus ATCC 33592 assessed as inhibition of visible bacterial growth incubated for 18 to 20 hrs by CLSI method; type: functional; conditions: time 18-20 hrs; in short: as §1

## O=C(Nc1nnc(-c2cccs2)o1)c1ccc(S(F)(F)(F)(F)F)cc1
Staphylococcus aureus [1]
  MIC: 0.5 µg/mL (≈ 1.26 µM)
Streptococcus pneumoniae [2]
  MIC: 0.125 µg/mL (≈ 0.315 µM)
Staphylococcus aureus [3]
  MIC: 0.25 µg/mL (≈ 0.629 µM)
Staphylococcus aureus [4]
  fractional inhibitory concentration index (FICI): 0.75
Staphylococcus aureus [5]
  MIC: 1 µg/mL (≈ 2.52 µM)
J774
  Activity: Non-Toxic
Enterococcus faecalis [6]
  MIC: 2 µg/mL (≈ 5.03 µM)
Staphylococcus aureus [7]
  MIC: 0.5 µg/mL (≈ 1.26 µM)
Staphylococcus aureus [8]
  MIC: 0.125 µg/mL (≈ 0.315 µM)
Staphylococcus aureus [9]
  MIC: 0.06 µg/mL (≈ 0.151 µM)
Staphylococcus aureus [10]
  fractional inhibitory concentration index (FICI): 1
Enterococcus faecalis [11]
  MIC: 2 µg/mL (≈ 5.03 µM)
Staphylococcus aureus [12]
  MIC: 0.25 µg/mL (≈ 0.629 µM)
Staphylococcus aureus [13]
  MIC: 0.5 µg/mL (≈ 1.26 µM)
Listeria monocytogenes
  MIC: 0.125 µg/mL (≈ 0.315 µM)
Escherichia coli
  inhibition: inactive
Streptococcus pneumoniae [14]
  MIC: 0.25 µg/mL (≈ 0.629 µM)
Staphylococcus aureus [15]
  MBC: 1 µg/mL (≈ 2.52 µM)
Pseudomonas aeruginosa
  inhibition: inactive
Staphylococcus aureus [16]
  MIC: 0.125 µg/mL (≈ 0.315 µM)
[17]
  hemolysis at 1 h, 128 ug/ml: 9%
Staphylococcus aureus [18]
  Activity: 3.96 log10CFU/ml
Staphylococcus aureus [19]
  MIC: 0.25 µg/mL (≈ 0.629 µM)
Acinetobacter baumannii
  inhibition: inactive
Staphylococcus aureus [20]
  fractional inhibitory concentration index (FICI): 1.5
Staphylococcus aureus [21]
  fractional inhibitory concentration index (FICI): 0.5
Staphylococcus aureus [22]
  MIC: 0.5 µg/mL (≈ 1.26 µM)
Staphylococcus aureus [23]
  MIC: 0.125 µg/mL (≈ 0.315 µM)
Staphylococcus aureus [24]
  MIC: 0.25 µg/mL (≈ 0.629 µM)
Staphylococcus aureus [25]
  MIC: 0.25 µg/mL (≈ 0.629 µM)
Staphylococcus aureus [26]
  MIC: 0.5 µg/mL (≈ 1.26 µM)
Caco-2
  Activity: Non-Toxic
[27]
  MIC: 0.06 µg/mL (≈ 0.151 µM)
Staphylococcus aureus [28]
  MIC: 0.5 µg/mL (≈ 1.26 µM)
